Jurkat tox 60K – cytotoxicity toward Jurkat cells; AID 463; Jurkat E6.1 viability, ATP luminescence, 48 h; inhibition, % at 4 µM; 56,000 compounds, 1.2% hits;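 active = inhibition above the mean inhibition of all tested compounds plus 3 SD, cut at about 28% in these data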
H69AR growth 86K – growth inhibitors of human H69AR lung tumor cells; H69AR lung tumor viability, ATP luminescence, 72 h; hits give low values; viability, % at 10 µM; 85,000 compounds, 6% hits; AID 598;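 active = viability at or below 40%; inactive = viability above 40%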;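 note: multidrug resistant small cell line overexpressing MRP-1 efflux transporter; 100% = mean luminescence of untreated control wells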
Ecoli tolC – growth inhibitors of E. coli BW25113 tolC mutant | 65,000 compounds, 2.2% hits | AID 573 | OD615 | growth inhibition, % at 10 µM (by protocol);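 active = growth inhibition at or above a cutoff equal to the mean over every tested compound plus 3 SD, cut at about 60% in these data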;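 note: growth measured after 20 h incubation at 37 °C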
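Test system – E. coli BW25113 ΔtolC::kan, tolC deletion mutant strain · Detection – OD at 615 nm · Buffer or medium – LB with kanamycin 50 µg/mL · Times – 20 h compound exposure of bacteria at 37 °C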
Lung fibro prol – blocks proliferation of human lung fibroblasts. AID 719. viability, % at 10 µM. 85,000 compounds, 1.1% hits. LL 47 human lung fibroblast viability, ATP luminescence; hits give low values;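 active = viability at or below 50% in the single dose screen; inactive = viability above 50%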;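 note: compound exposure lasted 72 h before the ATP readout; 100% = median luminescence of untreated cell-only wells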
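test system = LL 47 human lung fibroblasts | amount = 1,150 fibroblasts seeded per well | medium = 15% FBS in IMEM | times = overnight cell rest, 72 h compound treatment at 37 °C | measured by = CellTiter-Glo luminescence measuring cellular ATP | read-out = viability percentage against median untreated-cell control | benchmarks = cell-only wells, no compound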
HUVEC inhibit – human endothelial cell proliferation inhibition; 86,000 compounds, 1.1% hits; viability, % at 10 µM (by protocol); HUVEC proliferation, CellTiter-Glo luminescence, 72 h; hits give low values;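 active = viability at or below 30%; inactive = viability above 30%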;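 note: 100% = median luminescence of DMSO-only cell control wells on each plate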
Ecoli WT expand – blocks growth of wild type E. coli BW25113 | OD600 absorbance | growth inhibition, % at 100 µM | 98,000 compounds, 0.15% hits | AID 710;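 active = growth inhibition above about 50% at one test dose, limit read from the data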;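 note: growth measured after 20 h incubation at 37 °C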
The depositor's hits bear a star; . = no result shown. Sampled rows, rich in hits. Any-hit rate of the full collection: about 6.4%.

SMILES	Jurkat tox 60K	H69AR growth 86K	Ecoli tolC	Lung fibro prol	HUVEC inhibit	Ecoli WT expand
c1cc2ccc3ccc(CN4CCOCC4)c4ccc(c1)c2c34	.	82.5	.	93.5	89.7	9.0
CCOc1ccc(CC(=O)Nc2c(C(N)=O)oc3ccc(Br)cc23)cc1OCC	0.7	36.5*	6.2	91.8	98.8	-1.0
Cc1cc(C)n(C(=O)c2cc3ccccc3c(=O)o2)n1	-7.2	106.5	-13.6	93.2	101.9	-3.0
Cc1ccc(S(=O)(=O)N2CCN(C(=O)CSc3nc4ccccc4c(=O)[nH]3)CC2)c(C)c1	-2.8	70.8	11.0	98.1	83.0	-1.0
CCOC(=O)CNC(=O)CNC(=O)c1ccc(OCC(C)C)cc1	.	53.8	13.3	82.5	89.1	-1.0
Cc1ccc(NC(=S)N2CCC(c3nc4ccccc4s3)CC2)cc1	.	.	.	.	.	2.0
O=C(O)c1nn(-c2ccccc2)ccc1=O	.	.	.	.	.	1.0
Cc1ccsc1C1NC(=O)c2ccccc2N1 (stereo not drawn)	.	23.1*	-8.2	87.5	62.5	11.0
CC1=NOC(=O)/C1=C\c1ccc(-c2cc(Cl)ccc2Cl)o1	.	2.0*	.	6.3*	8.2*	-3.0
COc1ccc(-c2cc(C(=O)Nc3cc(C)n(Cc4ccc(Cl)cc4)n3)no2)cc1OC	1.9	14.5*	23.4	105.7	46.3	-7.0
CC(C)(C)CC(=O)NCc1ccc(F)cc1	.	109.9	.	99.5	102.0	5.0
O=C(COc1ccc([N+](=O)[O-])cc1)Nc1ccc(C(=O)NCc2cccnc2)cc1	.	.	.	.	.	21.0
COc1ccc2c(c1)c(=O)oc1cc3occ(C(C)(C)C)c3cc12	.	12.8*	.	58.5	40.2	-8.0
CN1CCN(CCCN2c3ccccc3Sc3ccc(Cl)cc32)CC1	.	71.4	-13.7	93.8	95.5	.
Cc1ccc(C)c(N2CCN(c3nnnn3-c3ccccc3)CC2)c1	.	19.9*	.	84.5	89.1	-11.0
Cc1cc(NC(=O)c2ccccc2F)n(-c2nc3ccccc3[nH]2)n1	4.0	41.3	16.5	70.5	92.2	-8.0
CCOc1ccc(C2CC(=O)NC3=C2C(=O)CCC3)cc1 (stereo not drawn)	2.5	96.7	-17.6	99.5	90.9	3.0
O=C(NC1CCCCC1)C(c1ccc(F)cc1)N(Cc1ccc2c(c1)OCO2)C(=O)c1cnsn1 (stereo not drawn)	.	73.9	.	94.1	101.3	.
O=C1CN(C(=O)COC(=O)CCC(=O)c2ccc3c(c2)OCCO3)c2ccccc2N1	-4.4	110.8	6.9	98.4	104.0	6.0
COc1ccc(S(=O)(=O)n2cnc3cc(C)c(C)cc32)cc1C	12.0	77.3	77.5*	98.0	87.8	-1.0
CCCN1CCN(c2ncnc3c2nnn3Cc2ccccc2)CC1	62.6*	96.7	12.1	77.3	69.5	8.0
CC(=O)Oc1cc2oc(=O)cc(C)c2cc1OC(C)=O	14.4	36.1*	3.2	83.6	77.7	16.0
CCCn1nnc(NC(=O)c2cccc(OCC)c2)n1	2.4	96.0	-8.1	97.5	103.3	17.0
CCC(CCC(=O)Nc1ccc(S(N)(=O)=O)cc1)C(=O)O (stereo not drawn)	.	107.3	.	98.7	98.3	-6.0
CNc1ccc(/C=C2\COc3ccccc3C2=O)cc1[N+](=O)[O-]	.	15.6*	.	95.9	74.2	-8.0
SMILES	Jurkat tox 60K	H69AR growth 86K	Ecoli tolC	Lung fibro prol	HUVEC inhibit	Ecoli WT expand
COc1cccc(-c2cc(C(=O)N3CCc4ccccc4C3)no2)c1	8.7	98.6	90.1*	99.8	118.6	-8.0
CCOC(=O)c1sc(NC(=O)C2C3C=CC(C3)C2C(=O)O)nc1C (stereo not drawn)	.	100.2	.	101.1	99.0	-1.0
CCCCN(CCCC)CCNC(=O)CNC(=O)c1cccs1	.	86.1	.	94.5	100.6	-10.0
Cc1cccc(N2CCN(C(=O)CCn3c(=S)[nH]c4cc5c(cc4c3=O)OCO5)CC2C)c1 (stereo not drawn)	.	47.0	48.5	94.5	53.3	-5.0
CC(C)c1nc(N2CCN(C(=O)c3ccco3)CC2)c2c3c(sc2n1)CCCC3	4.1	88.4	78.7*	95.6	92.8	3.0
Cc1cc(N2CCN(C(=O)c3ccco3)CC2)n2ncc(-c3ccccc3)c2n1	2.6	27.3*	24.8	94.2	84.0	-4.0
Cc1nn(-c2ccc(F)cc2)c(C)c1NS(=O)(=O)c1ccc(Cl)cc1	-4.6	75.0	28.0	87.5	29.7*	-5.0
CC(C)C(=O)Nc1ccc(C(=O)NNC(=O)CCCOc2ccc(Cl)cc2Cl)cc1	.	.	.	.	.	-3.0
O=C(CSc1nnc(-c2ccncc2)n1CC1CCCO1)Nc1nccs1 (stereo not drawn)	.	87.8	.	100.0	92.8	.
COC(=O)CSc1nc2ccc(NC(=O)CSc3nnnn3Cc3ccccc3)cc2s1	0.6	90.4	6.6	31.4*	55.8	-9.0
COc1ccc(C(N)=O)cc1N	8.4	.	-1.4	.	.	2.0
Cc1cc(C)c(C#N)c(Sc2nnnn2-c2ccccc2)n1	.	83.6	.	102.3	106.7	3.0
O=C1NC(c2ccc3c(c2)OCO3)Nc2ccccc21 (stereo not drawn)	16.3	27.1*	8.8	89.4	62.9	31.0
Cc1ccc(NCc2nnc3n2CCCCC3)cc1	1.3	99.2	-19.7	103.0	113.9	-3.0
COc1cc(C2C3CN(C)CC=C3C(C#N)=C(N)C2(C#N)C#N)ccc1OC(C)C (stereo not drawn)	.	35.5*	-0.1	84.1	86.7	4.0
CCOC(=O)C1CCN(c2nc3cc(OC)ccc3cc2C#N)CC1	-2.9	90.7	74.6*	109.2	102.7	-8.0
Cc1ccc(-c2nc3ncccc3o2)cc1NC(=O)c1cc2ccccc2o1	1.3	97.7	5.3	103.7	82.6	-8.0
CCn1c(C(=O)NCCCc2ccccc2)cc2sccc21	4.3	.	80.6*	.	.	.
CCOC(=O)CSc1nnc(SCCN2C(=O)c3ccccc3C2=O)s1	.	94.1	.	104.0	94.4	3.0
CC(C)NCCCOc1ccc(C(C)(C)c2ccccc2)cc1	.	68.1	.	97.5	101.9	5.0
O=C(c1cc(-c2cccs2)nc2ccccc12)N1CCN(S(=O)(=O)c2cccc(F)c2)CC1	.	20.8*	.	102.3	82.7	-13.0
O=C(NCc1ccco1)c1cc2sccc2n1Cc1ccccc1	-0.9	62.5	76.8*	91.0	98.6	.
Cc1cc(C)cc(N(CC(=O)NCc2ccco2)S(=O)(=O)c2c(C)noc2C)c1	-6.1	90.0	6.2	87.7	90.6	-3.0
CC1(c2ccc(Cl)cc2Cl)OCC(Cn2ccnc2)O1 (stereo not drawn)	11.8	33.8*	7.9	94.9	83.1	13.0
CN(C)CCC(=O)c1ccc(Cl)cc1	-4.2	18.8*	-5.0	91.1	88.7	13.0
CCOc1ccc(C(=O)c2ccc(OCC)c(N)c2)cc1N	12.5	13.3*	2.0	89.9	55.4	5.0
CCOC(=O)c1[nH]c(C)c(C(=O)N2CCc3ccccc32)c1C	97.2*	25.6*	21.0	48.9*	45.4	0.0

Screening data deposited in PubChem by several laboratories.
